# According to PubChem BioAssay AID1885 (Broad Institute, 2009):
# The whole screen tested about 300,000 compounds, of which about 4,400 (1.5%) were called active.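 Rule for the calls: active = mean inhibition across valid replicates above about 55% (limit read from the data); inconclusive = mean below that limit but half or more replicates reach it; inactive = mean below it, under half of replicates reach it.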 The sample as a whole holds a higher share of actives than the screen did.
# Experiment: Trypanosoma cruzi replication blockers in host cells – luminescence, NIH3T3 host cells, primary screen (AID 1885);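 note: signal also drops with host cell toxicity which is not excluded here; 0% = plate median of DMSO wells and 100% = zero luminescence signal; higher percent means less beta-gal luminescence so fewer parasites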
# Conditions: T. cruzi beta-gal in NIH3T3, luminescence, 90 h; active compounds read high; concentration not given here
# Method in brief: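 System: NIH/3T3 fibroblasts plus reporter T. cruzi. Medium: DMEM plus 2% FBS. Probe or stimulus: 5000 reporter trypomastigotes per well. Compound: single 50 nL compound addition per well in DMSO. Incubation: co-culture of at least 90 h after 3 h attachment. Detection: GalScreen β-gal luminescence, detergent lysis, 60 min. Evaluation: parasite load inhibition, %.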
row,SMILES,inhibition
1,CCN1CC2C3CCC(C)(O3)C2C1 (stereo not given),-4.25% (inactive)
2,O=C(NCC(c1cccnc1)N1CCN(c2ccccc2)CC1)Oc1ccccc1 (stereo not given),64.2% (active)
3,COc1cccc(OC)c1C(=O)NC(=S)N1C[C@H]2C[C@H](C1)c1cccc(=O)n1C2,0.307% (inactive)
4,CC(C)Oc1cccc(C(=O)C2CCCN(C3CCOCC3)C2)c1 (stereo not given),-14% (inactive)
5,C[C@@]1([C@@H](NP(=O)(c2ccccc2)c2ccccc2)c2ccccc2)C[C@H]1CCO,1% (inactive)
6,Cc1ccc(C2CN(C)CC2C(=O)c2ccc(F)cc2)cc1 (stereo not given),-5.25% (inactive)
7,COc1ccc(N2C(=O)/C(=C/c3ccco3)C(=O)NC2=S)cc1,-2.75% (inactive)
8,CC1=CC(=Cc2sc3ccccc3[n+]2C)C=C(C)O1,81.1% (active)
9,CCOc1ccc(-c2cc(C)[n+](CCN(CC)CC)c(-c3ccc(OCC)cc3)c2)cc1,64.1% (active)
10,CCC/C(=N\O)c1c[nH]c2ccccc12,-2.44% (inactive)
11,CC(C)c1ccc(-n2c(O)c(/C=N/N3CCOCC3)c(=O)[nH]c2=S)cc1,-9.55% (inactive)
12,CN1CCC(OC(=O)c2cccc(F)c2)CC1,58.3% (active)
13,C=CCN1C(=O)NC(=O)/C(=C/c2ccc(OCC(=O)Nc3ccc(C)cc3)cc2)C1=O,12.8% (inactive)
14,COC(=O)C(c1ccccc1)N1CCCCCC1 (stereo not given),-2.88% (inactive)
15,COc1ccccc1N1CCN(C(CNC(=O)Oc2ccccc2)c2cccnc2)CC1 (stereo not given),61.2% (active)
16,O=C1N=c2ccccc2=C/C1=C\c1c(O)[nH]c(=S)[nH]c1=O,-14% (inactive)
17,COc1ccc(Br)cc1CNCCc1cccc(Cl)c1,56.8% (active)
18,O=C(NC(c1ccc(Cl)cc1)P(=O)(Oc1ccccc1)Oc1ccccc1)OCc1ccccc1 (stereo not given),12.3% (inactive)

row,SMILES,inhibition
1,COc1cc(C(c2c(O)c3ccccc3oc2=O)c2c(C)n(C)n(-c3ccccc3)c2=O)ccc1O (stereo not given),-33% (inactive)
2,COc1ccc(CNCCc2c[nH]c3ccccc23)cc1OC,8.16% (inactive)
3,COc1ccccc1-n1c(O)c(C=NC2CC2)c(=O)[nH]c1=O,-10.6% (inactive)
4,CCc1nc2ccccc2c(=O)n1-c1cccc(OC)c1,-3.64% (inactive)
5,Cc1ccc(C)c(NC2=NCCCS2)c1,8.9% (inactive)
6,O=C(c1ccccc1[N+](=O)[O-])N1CCC2(CC1)OCCO2,-12.5% (inactive)
7,Cc1ccc(-c2nn(CCC#N)cc2C(=O)O)cc1C,-14.3% (inactive)
8,CCOP(=O)(OCC)C(NC(=O)NC)C(N)=O (stereo not given),2.29% (inactive)
9,CCOc1ccc(CN(CCCl)CCCl)cc1C(=O)OC,-1.04% (inactive)
10,CC1=C(C(=O)Nc2ccccc2)SCCO1,-24.2% (inactive)
11,COc1ccc(CNCCc2ccc3c(c2)OCO3)c(OC)c1OC,50.2% (inactive)
12,CCCCCCCCCCCCn1ccc(=N)cc1,58.9% (active)
13,CC(=O)c1c(O)n(C2CCCCCC2)c(=O)[nH]c1=O,-10.9% (inactive)
14,CN1C2C=C(N(C(=O)c3ccc(Cl)cc3)c3ccccc3)CC1CC2 (stereo not given),9.22% (inactive)
15,c1ccc(CCN2CCC3(CC2)OCCO3)cc1,8.57% (inactive)
16,COc1cccc(CN2CCCC(C(=O)c3ccccc3SC)C2)c1O (stereo not given),0.0491% (inactive)
17,COc1ccc(-n2c(O)c(C(C)=Nc3ccc4c(c3)CCC4)c(=O)[nH]c2=O)cc1,-27.7% (inactive)
